Laboratory results taken from ChEMBL document CHEMBL5032499, “A Druglike Small Molecule that Targets r(CCUG) Repeats in Myotonic Dystrophy Type 2 Facilitates Degradation by RNA Quality Control Pathways” (J Med Chem, 2021).
The source made the active and inactive calls. The rule behind the calls is not given here.

Assays:
[1] = Induction of disruption of r(CCUG)12-MBNL1 complex (unknown origin) incubated for 15 mins by TR-FRET assay; set-up: species or system Homo sapiens
Summary of the method: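 Biotinylated r(CCUG)12 was folded at 60 °C for 5 min in 20 mM HEPES pH 7.5, 110 mM KCl, 10 mM NaCl. It was then brought to assay buffer (plus 2 mM MgCl2, 2 mM CaCl2, 5 mM DTT, 0.1% BSA, 0.5% Tween-20) and preincubated 15 min with MBNL1-His6 (final 80 nM RNA, 60 nM protein). Compound was added for 15 min, then streptavidin-XL665 (40 nM) and anti-His6-Tb (0.44 ng/μL) for 30 min at room temperature. TR-FRET 545/665 ratios were read; IC50 was taken from dose-response fits.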

Fibroblast [2] = experiment: Cytotoxicity against DM2 patient derived fibroblast assessed as cell viability at 5 uM incubated for 48 hrs by Cell Titre-Glo assay; type: cell-based; settings: human
Summary of the method: (§1)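 DM2 patient-derived fibroblasts were grown in high-glucose DMEM with 20% FBS at 37 °C, 5% CO2. After 48 h of compound treatment, viability was read as CellTiter-Glo luminescence after 10 min at room temperature (n = 6 replicates, one independent experiment).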

Homo sapiens [3] = organism: Homo sapiens; experiment: Inhibition of r(CCUG)12-MBNL1 complex formation (unknown origin) assessed as rescue of IR exon 11 splicing defect at 5 uM by RT-PCR analysis; set-up: scale not given: the % may be the effect or the level left
Summary of the method: (§2)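 DM2 patient fibroblasts were treated at ~40% confluency for 48 h. About 1 μg of total RNA was reverse transcribed, and IR exon 11 was PCR-amplified for 35 cycles (95 °C/58 °C/72 °C). Products were resolved on 2% agarose stained with ethidium bromide and quantified by densitometry. Percent rescue was calculated as (DM2 untreated − treated exclusion)/(DM2 untreated − WT exclusion) × 100.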

Homo sapiens [4] = organism: Homo sapiens; experiment: Inhibition of r(CCUG)12-MBNL1 complex formation (unknown origin) assessed as rescue of IR exon 11 splicing defect at 1 uM by RT-PCR analysis; set-up: scale not given: the % may be the effect or the level left; summary of the method: as §2
Homo sapiens [5] = organism: Homo sapiens; experiment: Binding affinity to r(GACAGCCUGCUGUC)2 duplex (unknown origin) assessed as positive phase signal at 300 uM by waterLOGSY NMR spectroscopy
Summary of the method: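 For WaterLOGSY NMR, each compound at 300 μM was run alone or with 15 μM RNA (20:1 compound:RNA) in H2O containing 5% D2O by volume.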

Fibroblast [6] = experiment: Cytotoxicity against DM2 patient derived fibroblast assessed as cell viability upto 20 uM incubated for 48 hrs by Cell Titre-Glo assay; type: cell-based; settings: human; summary of the method: as §1
Homo sapiens [7] = organism: Homo sapiens; experiment: Binding affinity to r(GACAGCCUGCUGUC)2 (unknown origin) duplex assessed as resonance shift in H6 and H8 protons of RNA […] by 1D NMR spectroscopy
Summary of the method: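 For 1D NMR, RNA at 100 μM in 100% D2O was titrated with compound at 0.5, 1.0, 1.5 and 2.0 compound:RNA molar ratios, each in a separate sample.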

Row | Structure (SMILES) | IC50 [1] [µM] | further results
1 | Cc1ccc2nc(Nc3ccc4nc(-c5ccccc5C)sc4c3)nc(NCCCO)c2c1 | 200 | 
2 | Cc1nc2ccc(Nc3nc(NCCCO)c4ccccc4n3)cc2o1 | 10 | 
3 | Cc1ccc2nc(Nc3ccc4nc(NCCN5CCOCC5)sc4c3)nc(NCCCO)c2c1 | 0.3 | Activity (Fibroblast [2]): Toxic
4 | Cn1nc(Nc2nc(NCCCO)c3ccccc3n2)c2ccccc21 | 200 | 
5 | CCn1nc(CNC(=O)CN(C)C2CCNCC2)c2ccccc21 | 70 | 
6 | CC(=O)Nc1ccc(Nc2nc(NCCO)c3ccccc3n2)cc1 | 60 | 
7 | Cc1ccc2nc(Nc3ccc4nc(N5CCN(C)CC5)sc4c3)nc(NCCCO)c2c1 | 1 | Activity (Fibroblast [2]): Toxic
8 | CN(C)c1ccc(Nc2nc(N(C)C)c3ccccc3n2)cc1 | 60 | 
9 | CC(O)c1cccc(Nc2nc(N(C)C)c3ccccc3n2)c1 (stereo not given) | 95 | 
10 | Cc1ccc2nc(Nc3ccc4nc(NCCN(C)C)sc4c3)nc(NCCCO)c2c1 | 4 | Activity (Fibroblast [2]): Non-Toxic; Activity (Homo sapiens [3]): inactive; Activity (Homo sapiens [4]): inactive
11 | CCOc1cc(-c2nc3cc(-n4cnnn4)ccc3[nH]2)ccc1O | 200 | 
12 | CC(=O)Nc1ccc(Nc2nc(NCC3CCCO3)c3ccccc3n2)cc1 (stereo not given) | 45 | Activity (Homo sapiens [5]): Active; Activity (Fibroblast [6]): Non-Toxic; Activity (Homo sapiens [7]): Active
13 | CN(C)c1nc(Nc2ccc(C(N)=O)cc2)nc2ccccc12 | 50 | Activity (Homo sapiens [5]): inactive
14 | Cc1ccc2nc(Nc3ccc4nc(NCCOc5ccccc5)sc4c3)nc(NCCCO)c2c1 | 110 | 
15 | CNc1nc(Nc2cccc(O)c2)nc2ccccc12 | 105 | 
16 | Cc1ccc2nc(Nc3ccc4nc(NC5CCN(Cc6ccccc6)CC5)sc4c3)nc(NCCCO)c2c1 | 0.4 | Activity (Fibroblast [2]): Toxic
17 | OCCCNc1nc(Nc2cccc(O)c2)nc2ccccc12 | 200 | 
18 | COc1ccc(Nc2nc(N(C)C)c3ccccc3n2)cc1 | 65 | 
19 | Cc1ccc2nc(Nc3ccc4nc(-c5ccc6[nH]ccc6c5)sc4c3)nc(NCCCO)c2c1 | 200 | 
20 | CN(C)c1ccc(Nc2nc(NCCCO)c3ccccc3n2)cc1 | 40 | Activity (Homo sapiens [5]): Active; Activity (Fibroblast [6]): Non-Toxic; Activity (Homo sapiens [7]): Active
21 | Cc1ccc2nc(Nc3ccc4nc(C)oc4c3)nc(NCCCO)c2c1 | 10 | 

Row | Structure (SMILES) | IC50 [1] [µM] | further results
22 | Cc1ccccc1Nc1nc(NCCCO)c2ccccc2n1 | 80 | 
23 | CN(c1ccc2c(c1)OCCO2)c1nc(NCCCO)c2ccccc2n1 | 200 | 
24 | COc1ccc(Nc2nc(NCCCO)c3ccccc3n2)cc1 | 40 | Activity (Homo sapiens [5]): Active; Activity (Fibroblast [6]): Non-Toxic; Activity (Homo sapiens [7]): Active
25 | Cc1ccc2nc(Nc3ccc4nc(-c5cc[nH]n5)sc4c3)nc(NCCCO)c2c1 | 20 | 
26 | CCNc1nc(Nc2ccc(NC(C)=O)cc2)nc2ccccc12 | 30 | Activity (Homo sapiens [5]): inactive
27 | Cc1ccc2nc(Nc3ccc4nc(-c5ccc(F)cc5)sc4c3)nc(NCCCO)c2c1 | 200 | Activity (Fibroblast [2]): Toxic
28 | CCOc1ccc(C(=O)Nc2cc(-c3nc4ccccc4[nH]3)ccc2Cl)cc1[N+](=O)[O-] | 105 | 
29 | Cc1c(Nc2nc(NCCCO)c3ccccc3n2)ccc2c1OCCO2 | 135 | 
30 | COc1cccc(Nc2nc(N(C)C)c3ccccc3n2)c1 | 85 | 
31 | OCCCNc1nc(Nc2ccc3c(c2)OCO3)nc2ccccc12 | 200 | 
32 | COc1ccc(Nc2nc(NCCO)c3ccccc3n2)cc1Cl | 50 | 
33 | Cc1ccc2nc(Nc3ccc4nc(NCC(C)(C)O)sc4c3)nc(NCCCO)c2c1 | 1 | Activity (Fibroblast [2]): Non-Toxic; Activity (Homo sapiens [3]): 30%
34 | Cc1ccc2nc(Nc3ccc4cnn(C)c4c3)nc(NCCCO)c2c1 | 30 | Activity (Fibroblast [2]): Toxic
35 | CN(C)c1nc(Nc2ccc(O)cc2)nc2ccccc12 | 70 | 
36 | Cc1n[nH]c2nc(Nc3ccc4c(c3)OCCO4)nc(NCCCO)c12 | 200 | 
37 | Cc1ccc2nc(Nc3ccc4nc(N5CCOCC5)sc4c3)nc(NCCCO)c2c1 | 0.2 | Activity (Fibroblast [2]): Toxic
38 | Cn1ncc2ccc(Nc3nc(NCCCO)c4ccccc4n3)cc21 | 30 | 
39 | CC(=O)Nc1cccc(Nc2nc(N(C)C)c3ccccc3n2)c1 | 80 | 
40 | CCNc1nc(Nc2ccc(O)cc2)nc2ccccc12 | 100 | 
41 | Cc1cccc2c(NCCCO)nc(Nc3ccc4c(c3)OCCO4)nc12 | 105 | 
42 | Cc1nc2ccc(Nc3nc(NCCCO)c4ccccc4n3)cc2s1 | 7 | 

Row | Structure (SMILES) | IC50 [1] [µM] | further results
43 | CN(C)c1nc(Nc2cccc(O)c2)nc2ccccc12 | 75 | 
44 | CCNc1nc(Nc2cccc(O)c2)nc2ccccc12 | 135 | 
45 | COCCn1cncc1CNC(=O)Nc1ccc2cnn(C)c2c1 | 200 | 
46 | CN(C)c1ccc(Nc2nc(N3CCOCC3)c3ccccc3n2)cc1 | 200 | 
47 | CN(C)c1nc(Nc2ccc3c(c2)OCCO3)nc2ccccc12 | 80 | 
48 | OCCCNc1nc(Nc2ccc3c(c2)OC(F)(F)O3)nc2ccccc12 | 170 | 
49 | CN1CCOc2cc(Nc3nc(NCCCO)c4ccccc4n3)ccc21 | 70 | 
50 | COC(=O)c1cccc(Nc2nc(N)c3ccccc3n2)c1 | 200 | 
51 | Cc1ccc2nc(Nc3ccc4nc(-c5cccc(F)c5)sc4c3)nc(NCCCO)c2c1 | 200 | 
52 | COc1cccc(Nc2nc(NCCCO)c3ccccc3n2)c1 | 100 | 
53 | CC(O)c1cccc(Nc2nc(N3CCCC3)c3ccccc3n2)c1 (stereo not given) | 70 | 
54 | OCCCNc1nc(Nc2ccc3c(c2)OCCO3)nc2c(F)cccc12 | 200 | 
55 | OCCCNc1nc(Nc2ccc3c(c2)OCCO3)nc2c1CCCC2 | 90 | 
56 | CC(C)(C)C(Cn1ccnc1)NC(=O)Nc1ccc2[nH]ncc2c1 (stereo not given) | 190 | 
57 | Cc1ccc2nc(Nc3ccc4nc(NCCOCc5ccccc5)sc4c3)nc(NCCCO)c2c1 | 20 | 
58 | COc1cc(-c2nc3cc(-n4cnnn4)ccc3[nH]2)ccc1OCCN1CCCC1 | 70 | 
59 | OCCCNc1nc(Nc2ccccc2)nc2ccccc12 | 165 | 
60 | CC(=O)c1cccc(Nc2nc(NCCCO)c3ccccc3n2)c1 | 75 | 
61 | Cc1ccc2nc(Nc3ccc4nc(NCc5ccc6c(c5)OCO6)sc4c3)nc(NCCCO)c2c1 | 105 | 
62 | CC(=O)Nc1ccc(Nc2nc(NCCCO)c3ccccc3n2)cc1 | 200 | 
63 | OCCCNc1nc(Nc2ccc(O)cc2)nc2ccccc12 | 95 | 

Row | Structure (SMILES) | IC50 [1] [µM] | further results
64 | OCCCNc1nc(Nc2ccc3c(c2)OCCO3)nc2ccc(F)cc12 | 60 | 
65 | OCCCNc1nc(Nc2ccc3c(c2)OCCO3)nc2ccccc12 | 50 | Activity (Homo sapiens [3]): 50%; Activity (Homo sapiens [5]): Active; Activity (Fibroblast [6]): Non-Toxic; Activity (Homo sapiens [7]): Active; Activity (Homo sapiens [4]): 12%
66 | CN1CCN(c2nc(Nc3ccc(O)cc3)nc3ccccc23)CC1 | 155 | 
67 | CC(=O)Nc1cccc(Nc2nc(N3CCCC3)c3ccccc3n2)c1 | 70 | 
68 | CC(=O)c1cccc(Nc2nc(N(C)C)c3ccccc3n2)c1 | 100 | 
69 | CC(=O)Nc1ccc(Nc2nc(N3CCCC3)c3ccccc3n2)cc1 | 35 | Activity (Homo sapiens [5]): inactive
70 | OCCCNc1nc(Nc2cccc(F)c2)nc2ccccc12 | 135 | 
71 | Cc1ccc2nc(Nc3ccc4c(c3)OCCO4)nc(NCCCO)c2c1 | 12.7 | 
72 | CC(=O)Nc1cccc(Nc2nc(NCC3CCCO3)c3ccccc3n2)c1 (stereo not given) | 90 | 
73 | Cc1ccc(Nc2nc(NCCCO)c3ccccc3n2)cc1 | 150 | 
74 | OCCCNc1nc(Nc2ccc3c(c2)OCCO3)nc2c1COC2 | 200 | 
75 | OCCCNc1nc(Nc2ccc3c(c2)OCCO3)nc2cc(F)ccc12 | 200 | 
76 | Cc1ccc2nc(Nc3ccc4nc(C(N)=O)sc4c3)nc(NCCCO)c2c1 | 200 | 
77 | Cc1ccc2nc(Nc3ccc4nc(NCCc5ccc(S(N)(=O)=O)cc5)sc4c3)nc(NCCCO)c2c1 | 10 | 
78 | C=CCNc1nc(Nc2ccc(O)cc2)nc2ccccc12 | 85 | 
79 | Cc1ccc2nc(Nc3ccc4nc(NCC(C)C)sc4c3)nc(NCCCO)c2c1 | 0.3 | Activity (Fibroblast [2]): Toxic
80 | Cc1ccc2nc(Nc3ccc4nc(N(CCO)CCO)sc4c3)nc(NCCCO)c2c1 | 10 | 
81 | CC(=O)Nc1cccc(Nc2nc(NCCCO)c3ccccc3n2)c1 | 110 | 
